# Reference: ChEMBL document CHEMBL1145515, “In Vitro activities of isepamicin, other aminoglycosides, and capreomycin against clinical isolates of rapidly growing mycobacteria in Taiwan” (2007)
# Assays:
# Format in all cases: functional
# [1] = system: Mycobacteroides abscessus; assay: Antimicrobial activity against Mycobacterium abscessus R31 isolate after 3 to 5 days by broth microdilution method
# Outline: (§1)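 Clinical isolates subcultured on Trypticase soy agar with 5% sheep blood, 30°C, 72 h. Colonies suspended in cation-supplemented Mueller-Hinton broth to a final inoculum of 5 × 10^5 CFU/ml. Twofold serial dilutions made in the same broth, final well concentrations 0.25 to 128 μg/ml. Trays incubated at 30°C; MIC read after 3 to 5 days.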
# [2] = system: Mycobacteroides abscessus; assay: Antimicrobial activity against Mycobacterium abscessus R39 isolate after 3 to 5 days by broth microdilution method; outline: as §1
# [3] = system: Mycobacteroides abscessus; assay: Antimicrobial activity against Mycobacterium abscessus NTU445 isolate after 3 to 5 days by broth microdilution method; outline: as §1
# [4] = system: Mycobacteroides abscessus; assay: Antimicrobial activity against Mycobacterium abscessus NTU459 isolate after 3 to 5 days by broth microdilution method; outline: as §1
# [5] = system: Mycobacteroides abscessus; assay: Antimicrobial activity against Mycobacterium abscessus R51 isolate after 3 to 5 days by broth microdilution method; outline: as §1
# [6] = system: Mycobacteroides abscessus; assay: Antimicrobial activity against Mycobacterium abscessus NTU446 isolate after 3 to 5 days by broth microdilution method; outline: as §1
# [7] = system: Mycobacteroides abscessus; assay: Antimicrobial activity against Mycobacterium abscessus R47 isolate after 3 to 5 days by broth microdilution method; outline: as §1
# [8] = system: Mycobacteroides abscessus; assay: Antimicrobial activity against Mycobacterium abscessus R50 isolate after 3 to 5 days by broth microdilution method; outline: as §1
# [9] = system: Mycobacteroides abscessus; assay: Antimicrobial activity against Mycobacterium abscessus R54 isolate after 3 to 5 days by broth microdilution method; outline: as §1
# [10] = system: Mycobacteroides abscessus; assay: Antimicrobial activity against Mycobacterium abscessus R61 isolate after 3 to 5 days by broth microdilution method; outline: as §1
# [11] = system: Mycobacteroides abscessus; assay: Antimicrobial activity against Mycobacterium abscessus R65 isolate after 3 to 5 days by broth microdilution method; outline: as §1
# [12] = system: Mycobacteroides abscessus; assay: Antimicrobial activity against Mycobacterium abscessus R53 isolate after 3 to 5 days by broth microdilution method; outline: as §1
# [13] = system: Mycobacteroides abscessus; assay: Antimicrobial activity against Mycobacterium abscessus R49 isolate after 3 to 5 days by broth microdilution method; outline: as §1
# [14] = system: Mycobacteroides abscessus; assay: Antimicrobial activity against Mycobacterium abscessus V120 isolate after 3 to 5 days by broth microdilution method; outline: as §1
# [15] = system: Mycobacteroides abscessus; assay: Antimicrobial activity against Mycobacterium abscessus after 3 to 5 days by broth microdilution method; outline: as §1
# Mycobacteroides chelonae = assay: Antimicrobial activity against Mycobacterium chelonae after 3 to 5 days by broth microdilution method; outline: as §1
# [16] = system: Mycolicibacterium fortuitum; assay: Antimicrobial activity against Mycobacterium fortuitum after 3 to 5 days by broth microdilution method; outline: as §1
# [17] = system: Mycobacteroides abscessus; assay: Antimicrobial activity against Mycobacterium abscessus CH10 isolate after 3 to 5 days by broth microdilution method; outline: as §1
# [18] = system: Mycolicibacterium fortuitum; assay: Antimicrobial activity against Mycobacterium fortuitum V13 isolate after 3 to 5 days by broth microdilution method; outline: as §1
# [19] = system: Mycolicibacterium fortuitum; assay: Antimicrobial activity against Mycobacterium fortuitum V61 isolate after 3 to 5 days by broth microdilution method; outline: as §1
# [20] = system: Mycolicibacterium fortuitum; assay: Antimicrobial activity against Mycobacterium fortuitum V146 isolate after 3 to 5 days by broth microdilution method; outline: as §1
Compound,MIC [1] [µg/mL],MIC [2] [µg/mL],MIC [3] [µg/mL],MIC [4] [µg/mL],MIC [5] [µg/mL],MIC [6] [µg/mL],MIC [7] [µg/mL],MIC [8] [µg/mL],MIC [9] [µg/mL],MIC [10] [µg/mL],MIC [11] [µg/mL],MIC [12] [µg/mL],MIC [13] [µg/mL],MIC [14] [µg/mL],MIC50 [15] [µg/mL],MIC90 [15] [µg/mL],MIC50 (Mycobacteroides chelonae) [µg/mL],MIC90 (Mycobacteroides chelonae) [µg/mL],MIC50 [16] [µg/mL],MIC90 [16] [µg/mL],also measured
NC[C@H]1O[C@H](O[C@H]2[C@H](O)[C@@H](O[C@H]3O[C@H](CO)[C@@H](O)[C@H](N)[C@H]3O)[C@H](N)C[C@@H]2N)[C@H](O)[C@@H](O)[C@@H]1O [KANAMYCIN],> 128,16,16,16,16,8,8,8,8,8,8,4,4,8,8,8,4,8,8,32,MIC [17]: > 128 µg/mL; MIC [18]: > 128 µg/mL; MIC [19]: 32 µg/mL; MIC [20]: 32 µg/mL
"NC[C@H]1O[C@H](O[C@H]2C(O)[C@@H](O[C@H]3O[C@H](CO)[C@@H](O)[C@H](N)[C@H]3O)[C@H](N)C[C@@H]2N)[C@H](N)C[C@@H]1O (single isomer, unassigned) [TOBRAMYCIN]",> 128,32,16,8,32,4,16,16,32,16,16,8,16,16,8,16,16,32,16,64,MIC [17]: > 128 µg/mL; MIC [18]: 128 µg/mL; MIC [19]: 64 µg/mL; MIC [20]: 64 µg/mL
NCC[C@H](O)C(=O)N[C@@H]1C[C@H](N)[C@@H](O[C@H]2O[C@H](CN)[C@@H](O)[C@H](O)[C@H]2O)[C@H](O)[C@H]1O[C@H]1O[C@H](CO)[C@@H](O)[C@H](N)[C@H]1O [AMIKACIN],> 128,64,32,32,32,32,32,32,32,32,32,32,32,32,16,32,8,8,1,4,MIC [17]: > 128 µg/mL; MIC [18]: 4 µg/mL; MIC [19]: 4 µg/mL; MIC [20]: 4 µg/mL

# Second part, led by results:
MIC [1] [µg/mL],MIC [2] [µg/mL],MIC [3] [µg/mL],MIC [4] [µg/mL],MIC [5] [µg/mL],MIC [6] [µg/mL],MIC [7] [µg/mL],MIC [8] [µg/mL],MIC [9] [µg/mL],MIC [10] [µg/mL],MIC [11] [µg/mL],MIC [12] [µg/mL],MIC [13] [µg/mL],MIC [14] [µg/mL],MIC50 [15] [µg/mL],MIC90 [15] [µg/mL],MIC50 (Mycobacteroides chelonae) [µg/mL],MIC90 (Mycobacteroides chelonae) [µg/mL],MIC50 [16] [µg/mL],MIC90 [16] [µg/mL],Compound,also measured
> 128,> 128,> 128,> 128,> 128,> 128,> 128,> 128,> 128,> 128,> 128,128,128,128,128,> 128,64,128,64,128,CN[C@@H]1[C@H](O[C@H]2[C@H](O[C@H]3[C@H](O)[C@@H](O)[C@H](N=C(N)N)[C@@H](O)[C@@H]3N=C(N)N)O[C@@H](C)[C@]2(O)C=O)O[C@@H](CO)[C@H](O)[C@H]1O (stereo in doubt) [STREPTOMYCIN],MIC [17]: > 128 µg/mL; MIC [18]: 128 µg/mL; MIC [19]: > 128 µg/mL; MIC [20]: > 128 µg/mL
> 128,32,32,32,16,16,16,16,16,16,16,16,8,8,8,16,4,8,8,16,CN[C@@H]1[C@@H](O)[C@@H](O[C@@H]2[C@@H](O)[C@H](O[C@H]3O[C@H](CN)[C@@H](O)[C@H](O)[C@H]3O)[C@@H](N)C[C@H]2NC(=O)[C@@H](O)CN)OC[C@]1(C)O [ISEPAMICIN],MIC [17]: > 128 µg/mL; MIC [18]: 64 µg/mL; MIC [19]: 32 µg/mL; MIC [20]: 32 µg/mL
